Source: ChEMBL document CHEMBL1773023, “Potent and selective phosphopeptide mimetic prodrugs targeted to the Src homology 2 (SH2) domain of signal transducer and activator of transcription 3” (J Med Chem, 2011)
Calls of active or inactive are those of the source. The calls are words filed in the database; no cut-off is given here.

Assays:
[1] = target: Baculoviral IAP repeat-containing protein 5 (Homo sapiens) (UniProt O15392); test: Inhibition of survivin in human MDA-MB-468 cells at 5 uM after up to 48 hrs by Western blotting; type: cell-based
[2] = target: T1, Signal transducer and activator of transcription 3 (Homo sapiens, UniProt P40763); test: Inhibition of SH2 domain of Stat3 constitutive phosphorylation at Tyr705 in human MDA-MB-468 cells at 5 uM after 16 hrs by Western blotting; type: cell-based
Outline: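 MDA-MB-468 cells given a single 5 μM prodrug dose and harvested at set times; pTyr705 and total Stat3 by Western blot of 12 μg lysate protein on 8% SDS-PAGE.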

[3] = target: T1, Signal transducer and activator of transcription 3; test: Inhibition of SH2 domain of Stat3 in human MDA-MB-468 cells assessed as reduction of phosphorylated Stat3 level in cell nucleus at 5 uM after 2 hrs by fluorescence immunohistochemical analysis; type: cell-based
Outline: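 MDA-MB-468 cells on slides treated with 5 μM prodrug or DMSO for 2 h, fixed in 4% paraformaldehyde, permeabilized with 0.5% Triton X-100, blocked in 3% BSA, stained with anti-pTyr705 Stat3 and Alexa Fluor 594 secondary; confocal imaging at fixed microscope settings.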

MDA-MB-468 = test: Selectivity ratio of inhibition of IFNgamma-induced Stat1 phosphorylation at Tyr701 to inhibition of EGF-induced SH2 domain of Stat3 phosphorylation at Tyr705 in human MDA-MB-468 cells; type: cell-based
[4] = target: MAP kinase p38 (Homo sapiens) (UniProt O15264+Q15759+Q16539+P53778); test: Inhibition of p38 MAPK phosphorylation in human HCC-827 cells at 5 uM after up to 24 hrs by Western blotting; type: cell-based
[5] = target: RAC-alpha serine/threonine-protein kinase (Homo sapiens) (UniProt P31749); test: Inhibition of Akt phosphorylation at Ser473 in human HCC-827 cells at 5 uM after up to 24 hrs by Western blotting; type: cell-based
[6] = Cytotoxicity against human SKOV3ip cells after 72 hrs by SRB assay; type: functional, cell-based; details: SKOV3-ip
Outline: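 Cancer cell lines (MCF-7, SKOV3-ip, HCC-827) dosed daily with prodrug for three days; viability by SRB assay.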

A-375 = test: Cytotoxicity against human A375 cells assessed as cell growth inhibition at 5 to 10 uM after 72 hrs by MTT assay; type: functional
Outline: (§1)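 Cell lines with constitutive Stat3 phosphorylation (melanoma, NSCLC) exposed to prodrug at 5–10 μM. Percent growth inhibition recorded.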

[7] = Cytotoxicity against human H1299 cells assessed as cell growth inhibition at 5 to 10 uM after 72 hrs by MTT assay; type: functional, NCI-H1299; outline: as §1
A549 = test: Cytotoxicity against human A549 cells assessed as cell growth inhibition at 5 to 10 uM after 72 hrs by MTT assay; type: functional; outline: as §1
[8] = target: Focal adhesion kinase 1 (Homo sapiens) (UniProt Q05397); test: Inhibition of constitutive FAK phosphorylation at Tyr861 in human MDA-MB-468 cells at 5 uM measured after 2 hrs by Western blotting
Sequence of Focal adhesion kinase 1 (Homo sapiens) (Q05397 2-1052 limits assumed): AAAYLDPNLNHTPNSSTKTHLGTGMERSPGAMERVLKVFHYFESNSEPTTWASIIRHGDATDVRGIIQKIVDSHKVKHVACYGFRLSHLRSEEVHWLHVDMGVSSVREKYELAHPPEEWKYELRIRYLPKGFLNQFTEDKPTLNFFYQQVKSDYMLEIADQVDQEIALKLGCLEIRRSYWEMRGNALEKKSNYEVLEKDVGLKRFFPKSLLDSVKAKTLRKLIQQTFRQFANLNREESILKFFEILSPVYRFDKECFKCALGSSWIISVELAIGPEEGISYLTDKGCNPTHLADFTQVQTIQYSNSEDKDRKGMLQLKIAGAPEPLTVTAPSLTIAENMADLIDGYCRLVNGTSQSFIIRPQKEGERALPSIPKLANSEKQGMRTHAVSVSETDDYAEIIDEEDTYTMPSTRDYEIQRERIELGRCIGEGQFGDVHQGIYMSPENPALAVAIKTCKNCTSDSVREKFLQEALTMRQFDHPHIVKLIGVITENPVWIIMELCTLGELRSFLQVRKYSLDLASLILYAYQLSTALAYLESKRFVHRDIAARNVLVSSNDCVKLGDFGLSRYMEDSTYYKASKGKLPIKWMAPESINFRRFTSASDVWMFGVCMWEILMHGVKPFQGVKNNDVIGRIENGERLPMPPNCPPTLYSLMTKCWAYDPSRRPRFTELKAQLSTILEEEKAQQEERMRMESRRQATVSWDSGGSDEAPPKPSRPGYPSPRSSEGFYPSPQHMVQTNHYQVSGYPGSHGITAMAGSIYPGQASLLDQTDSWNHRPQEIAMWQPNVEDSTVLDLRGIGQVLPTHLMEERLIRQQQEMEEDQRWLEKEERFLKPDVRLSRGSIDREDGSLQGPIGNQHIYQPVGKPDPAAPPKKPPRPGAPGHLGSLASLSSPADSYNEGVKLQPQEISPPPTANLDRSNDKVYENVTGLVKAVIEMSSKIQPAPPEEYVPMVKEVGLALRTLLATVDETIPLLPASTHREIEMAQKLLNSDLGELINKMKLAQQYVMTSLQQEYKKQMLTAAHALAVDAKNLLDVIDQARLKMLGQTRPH

T1 sequence (P40763 whole entry, the tested form may be a part): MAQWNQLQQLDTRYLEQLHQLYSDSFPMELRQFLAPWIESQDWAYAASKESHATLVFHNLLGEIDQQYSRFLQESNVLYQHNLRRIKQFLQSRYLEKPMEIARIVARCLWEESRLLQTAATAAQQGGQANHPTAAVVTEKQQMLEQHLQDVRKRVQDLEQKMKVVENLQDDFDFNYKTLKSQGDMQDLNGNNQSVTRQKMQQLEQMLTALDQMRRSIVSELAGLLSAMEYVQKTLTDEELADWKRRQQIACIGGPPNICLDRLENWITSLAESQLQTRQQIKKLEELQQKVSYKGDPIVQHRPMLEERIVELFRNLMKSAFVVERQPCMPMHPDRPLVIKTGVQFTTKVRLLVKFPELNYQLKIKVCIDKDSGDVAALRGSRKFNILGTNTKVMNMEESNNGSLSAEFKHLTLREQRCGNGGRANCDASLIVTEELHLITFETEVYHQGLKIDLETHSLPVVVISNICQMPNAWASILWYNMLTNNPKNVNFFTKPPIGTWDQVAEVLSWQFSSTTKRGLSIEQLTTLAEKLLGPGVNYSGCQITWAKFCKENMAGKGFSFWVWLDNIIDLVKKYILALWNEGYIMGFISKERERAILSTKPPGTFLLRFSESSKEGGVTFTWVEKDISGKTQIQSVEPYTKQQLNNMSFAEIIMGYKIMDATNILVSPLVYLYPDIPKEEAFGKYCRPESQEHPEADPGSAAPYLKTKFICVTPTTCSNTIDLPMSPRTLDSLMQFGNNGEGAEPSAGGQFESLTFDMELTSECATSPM
Sequence of RAC-alpha serine/threonine-protein kinase (Homo sapiens) (P31749 whole entry): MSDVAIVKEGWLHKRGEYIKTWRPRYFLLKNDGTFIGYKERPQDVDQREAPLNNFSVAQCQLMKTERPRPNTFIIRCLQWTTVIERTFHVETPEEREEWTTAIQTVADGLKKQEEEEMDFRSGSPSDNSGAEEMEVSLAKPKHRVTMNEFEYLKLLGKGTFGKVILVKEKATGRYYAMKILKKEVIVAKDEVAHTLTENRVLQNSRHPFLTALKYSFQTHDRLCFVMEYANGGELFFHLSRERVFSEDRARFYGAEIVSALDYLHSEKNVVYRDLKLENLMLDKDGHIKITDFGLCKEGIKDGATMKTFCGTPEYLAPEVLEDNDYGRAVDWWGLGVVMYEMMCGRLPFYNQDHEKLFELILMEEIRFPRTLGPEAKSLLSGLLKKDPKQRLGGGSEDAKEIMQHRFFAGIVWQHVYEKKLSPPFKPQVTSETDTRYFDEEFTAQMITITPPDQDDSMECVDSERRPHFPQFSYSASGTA
Sequence of Baculoviral IAP repeat-containing protein 5 (Homo sapiens) (O15392 whole entry, the tested form may be a part): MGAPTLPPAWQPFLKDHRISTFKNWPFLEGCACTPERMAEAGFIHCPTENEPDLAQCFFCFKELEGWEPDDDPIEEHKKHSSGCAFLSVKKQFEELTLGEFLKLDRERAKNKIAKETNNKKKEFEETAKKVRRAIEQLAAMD

inhibition [2]: inactive
inhibition [3]: Active
inhibition [4]: inactive
inhibition [5]: inactive
inhibition [8]: inactive
Structure (SMILES): C/C(=C\C(=O)N[C@H]1CCc2cccc3c2N(C1=O)[C@H](C(=O)N[C@H](C)CCC(N)=O)C3)c1ccc(C(F)(F)P(=O)(OCOC(=O)C(C)(C)C)OCOC(=O)C(C)(C)C)cc1
inhibition [1]: Active
Ratio (MDA-MB-468): 10
IC50 [6]: > 30 µM
growth inhibition (GI) (A-375): <20%
growth inhibition (GI) [7]: <20%
growth inhibition (GI) (A549): <20%
